Results on 37 sequences are retold here after the array DNA melting data of Ke et al. (doi:10.1101/2024.01.08.574731).

Series [1] is described as follows: folding enthalpy; higher = less favourable; fluorescence melt of hairpins on a sequencing array, two-state fit. The note with it: sodium 0.088 M. The method in brief:
(§1)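 Melting temperature and folding enthalpy were derived from bootstrapped two-state fits. The fitted temperatures were raised by 9.35 °C to agree with UV melts, and four replicates were combined by inverse variance. The underlying data were Cy3 fluorescence images of library hairpins, with annealed Cy3 and quencher oligos, on a sequenced MiSeq flow cell in 50 mM Na-HEPES pH 8.0, 25 mM NaCl, taken in 2.5 °C steps up to 60 °C, normalised to pre-quench Cy3 and to control constructs.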

Series [2] can be described thus: melting temperature; fluorescence melt of hairpins on a sequencing array, two-state fit, raised by 9.35 °C to match UV melts. The note with it: sodium 0.088 M. In short, it runs like this: as §1

As for GACTGCCGAAAGGCGTC (((.(((....)))))), the folding enthalpy in series [1] is -13.8 kcal/mol. In addition, the Tm in series [2] amounted to 53.8 °C.
The like results for GTTCTCGAAAGAGAAAC ((((((....))).))) were, in that order, -17 kcal/mol and 39.7 °C.
Consider GGTCGCCGAAAGGCACC (((.(((....)))))), for which the folding enthalpy in series [1] is -12.6 kcal/mol. Besides, the Tm in series [2] came to 55.3 °C.
For the sequence GGATAGAAATATCC (((((....))))), the folding enthalpy in series [1] is -17.5 kcal/mol. The Tm in series [2] is 36 °C.
For the sequence TGACTGAAAAGTCA (((((....))))), in series [1], the folding enthalpy is -23.2 kcal/mol. The Tm in series [2] amounted to 46 °C.
GCGTCGTGACGC ((((....)))): the folding enthalpy in series [1] was -22.7 kcal/mol. For the same sequence, in series [2], the Tm is 68.4 °C.
For the sequence GATCCGGTTCCGGATC ((((((....)))))), the folding enthalpy in series [1] was -43 kcal/mol. Besides, in series [2], the Tm was 62.7 °C.
In the case of GGGAAGGGAAACTTTCCC (((((.(....).))))), the folding enthalpy in series [1] was -26 kcal/mol. Besides, in series [2], the Tm came to 45.5 °C.
For the sequence GTGTGTCGAAAGACGCAC (((.(((....))).))), the folding enthalpy in series [1] was -37.7 kcal/mol. In addition, the Tm in series [2] was 61.4 °C.
Regarding GTCCTGTCGAAAGACGAC (((..(((....)))))), the folding enthalpy in series [1] is -11.2 kcal/mol. In addition, the Tm in series [2] was found to be 34.1 °C.
With GTCGCACGAAAGTGTGAC (((.(((....))).))), in series [1], the folding enthalpy was -42.4 kcal/mol. The Tm in series [2] turned out to be 67.4 °C.
Regarding GGAAGCGAAAGCTTCTCC ((((((....)))..))), in series [1], the folding enthalpy was -9.47 kcal/mol. For the same sequence, the Tm in series [2] is 53.3 °C.
As for GATCGAGTTATCGATC ((((((....)))))), in series [1], the folding enthalpy was -41.7 kcal/mol. Further, the Tm in series [2] was determined as 58.6 °C.
The like results for GGGTCAGGAAACTGGCTC (.(.(((....))).).) were, in that order, -24.5 kcal/mol and 39.8 °C.
Turning to GCAACTGGAAACGGTTGC (((((.(....).))))), in series [1], the folding enthalpy is -45.2 kcal/mol. In addition, the Tm in series [2] worked out at 54.2 °C.
As to GCTCGTCGAAAGACAAGC (((.(((....))).))), the folding enthalpy in series [1] is -24.7 kcal/mol. For the same sequence, the Tm in series [2] is 49.5 °C.
With GCTATTCGAAAGAAGAGC (((.(((....))).))), the folding enthalpy in series [1] was -39.9 kcal/mol. The Tm in series [2] came out at 51.1 °C.
With GCTGATCGAAAGATGAGC (((.(((....))).))), the folding enthalpy in series [1] is -32.2 kcal/mol. Also, the Tm in series [2] was determined as 48 °C.
Consider GACAGCACGAAAGTGGTC (((..(((....)))))), for which the folding enthalpy in series [1] is -13.7 kcal/mol. Moreover, the Tm in series [2] was 36 °C.
The like results for GCCGCCCGAAAGGGGGC (((.(((....)))))) were, in that order, -18 kcal/mol and 68.7 °C.
The like results for GCGAAGCGAAAGCAACGC (((..((....))..))) were, in that order, -11 kcal/mol and 48.4 °C.
GAGAGACGAAAGTCACTC (((.(((....))).))): in series [1], the folding enthalpy was -35.1 kcal/mol. The Tm in series [2] was 51.3 °C.
For GCGGAGCGAAAGCTTTGC ((..(((....)))..)), the folding enthalpy in series [1] is -14.3 kcal/mol. Further, in series [2], the Tm is 45.5 °C.
As for GTATTCGGAAACGAGTAC (((.(((....))).))), the folding enthalpy in series [1] is -28.6 kcal/mol. For the same sequence, in series [2], the Tm came out at 43.6 °C.
The like results for GCCTCCTCGAAAGAGGGC (((..(((....)))))) were, in that order, -9.35 kcal/mol and 43.9 °C.
As for GTAGAGGGAAACTTCTAC (((((.(....).))))), the folding enthalpy in series [1] was -21.5 kcal/mol. Also, in series [2], the Tm came to 35 °C.
As to GGCCTGGGAAACCAGGTC (.(((((....))))).), the folding enthalpy in series [1] is -33 kcal/mol. Moreover, in series [2], the Tm was 58.5 °C.
Turning to GCCCGGCGAAAGCGGCGC ((.(.((....)).).)), the folding enthalpy in series [1] is -21.1 kcal/mol. The Tm in series [2] stood at 64.6 °C.
Regarding GCGTCAGTACGC ((((....)))), the folding enthalpy in series [1] was -20.1 kcal/mol. The Tm in series [2] came out at 51.1 °C.
The like results for GAGACACGAAAGTGCTC (((.(((....)))))) were, in that order, -16.6 kcal/mol and 44.6 °C.
As to GTAGAGCGAAAGCTTTAC (((.(((....))).))), the folding enthalpy in series [1] was -24.4 kcal/mol. For the same sequence, in series [2], the Tm was 47.5 °C.
With TTACGGAAACGTAA (((((....))))), in series [1], the folding enthalpy is -14.8 kcal/mol. Besides, in series [2], the Tm worked out at 42.1 °C.
On to GGACCCGAAAGGGACTCC ((((((....)))..))), for which the folding enthalpy in series [1] is -13 kcal/mol. Besides, the Tm in series [2] came out at 54 °C.
The like results for GAGTGCGAAAGCAATCTC ((((((....)))..))) were, in that order, -21.4 kcal/mol and 53.7 °C.
For the sequence GAATAACGAAAGTTCTTC (((.(((....))).))), in series [1], the folding enthalpy was -20.7 kcal/mol. In series [2], the Tm came to 32.2 °C.
Consider GAATACCGAAAGGTTTTC (((.(((....))).))), for which, in series [1], the folding enthalpy was -25.7 kcal/mol. Also, the Tm in series [2] was determined as 39.5 °C.
As for GCATAGGCGAAAGCCTGC (((..(((....)))))), the folding enthalpy in series [1] was -13.5 kcal/mol. Moreover, the Tm in series [2] was 49 °C.
